From PubChem BioAssay AID623897 (Broad Institute, 2012)
Values joined by “and” are separate entries in the source; they are usually repeats but may differ in a detail not shown here. Identical values can stand only once. Active and inactive are the calls of the source.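 How the source made its calls: active means fitted AC50 at or below twice the top valid tested dose for that sample, with falling signal; inconclusive means flat curve with 30 to 70% inhibition, or poor fit; inactive means the rest.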

Experiments:
[1] = fluconazole-resistant Candida isolate growth inhibitors – retest at dose, dry powder, set 2, confirmation (AID 623897); conditions: C. albicans CaCi-17 growth, Alamar Blue fluorescence, 48 h; at 26 µM (top of the series)
Procedure, shortened: (§1)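 Buffer or medium: RPMI 1640, MOPS-buffered, with added uridine and glucose. Incubation: 48 h static growth at 37 °C, then 2 h Alamar Blue. Technique: Alamar Blue fluorescence. Control set: amphotericin B 10 µM as positive control.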

[2] = tested on: C. albicans CaCi-17 growth, Alamar Blue fluorescence, 48 h; experiment: as above
Procedure, shortened: as §1

Row | Compound | activity change, negative = inhibition [1] | AC50 [2]
1 | Cc1ccc(N2C(=O)C3(CCCCC3)NC2=S)cc1 | 5.29% (inactive) | 
2 | O=C1NC(=S)N(c2ccc(F)cc2)C12CCCCC2 | -18.2% (inactive) | 
3 | COC(=O)N1C(=O)C2(CCCCC2)N(c2ccc(C)cc2)C1=S |  | 17.1 µM
4 | CCCCN1C(=O)C2(CCCCC2)N(c2ccc(C)cc2)C1=S | -7.78% (inactive) | 
5 | CCOC(=O)N1C(=O)C2(CCCCC2)N(c2ccc(Cl)cc2)C1=S |  | 1.37 µM
6 | CCOC(=O)N1C(=O)C2(CCCCC2)N(c2ccc(C(C)C)cc2)C1=S | 8.52% (inactive) | 
7 | CCOC(=O)N1C(=O)C(C)(C)N(c2ccc(C)cc2)C1=S | 11.1% (inactive) | 
8 | Cc1ccc(N2CC(=O)NC2=S)cc1 |  | > 52 µM (inactive)
9 | Cc1ccc(N2C(=S)NC(=O)C23CCCC3)cc1 | 4.84% (inactive) | 
10 | O=C1NC(=S)N(Cc2ccccc2)C12CCCCC2 | 0.955% (inactive) | 
11 | CCOC(=O)N1C(=O)C2(CCCCC2)N(c2ccccc2)C1=S |  | 4.15 µM
12 | CCOC(=O)N1C(=O)C2(CCOCC2)N(c2ccc(C)cc2)C1=S | 0.474% (inactive) | 
13 | CCOC(=O)N1C(=O)C2(CCCCC2)N(c2ccc(C#N)cc2)C1=S |  | 1.76 µM
14 | CCOC(=O)N1C(=O)C2(CCCCC2)N(c2ccc(C)cc2)C1=S |  | 8.5 µM and 9.7 µM
15 | Cc1ccc(N2C(=S)NC(=O)C23CCC3)cc1 |  | > 52 µM (inactive)
16 | Cc1ccc(N2C(=S)N(C(=O)Oc3ccccc3)C(=O)C23CCCCC3)cc1 | 1.41% (inactive) | 
17 | Cc1ccc(N2C(=S)NC(=O)C2(C)C)cc1 | 2.64% (inactive) | 
18 | CCCc1ccc(N2C(=S)N(C(=O)OCC)C(=O)C23CCCCC3)cc1 | -11.5% (inactive) | 
19 | CCOC(=O)N1C(=O)C2(CCCCC2)N(c2ccccc2C)C1=S |  | 23.9 µM
20 | CCOC(=O)N1C(=O)C2(CCCCC2)N(c2cccc(C)c2)C1=S |  | 8.16 µM
21 | Cc1ccc(N2C(=S)NC(=O)C23CCOCC3)cc1 |  | > 52 µM (inactive)
22 | Cc1ccc(N2C(=O)C(=O)NC2=S)cc1 | 5.65% (inactive) | 
23 | CCOC(=O)N1C(=O)C2(CCCC2)N(c2ccc(C)cc2)C1=S | 1.68% (inactive) | 
24 | O=C1NC(=S)N(c2ccccc2)C12CCCCC2 |  | > 52 µM (inactive)
25 | CCOC(=O)N1C(=O)C2(CCCCC2)N(C(C)C)C1=S | -6.94% (inactive) | 
26 | CCOC(=O)N1C(=S)N(c2ccc(C)cc2)C2(CCCCC2)C1=NCc1ccccc1 | 5.9% (inactive) | 

Row | Compound | activity change, negative = inhibition [1] | AC50 [2]
27 | CCOC(=O)N1C(=O)C2(CCCCC2)N(Cc2ccccc2)C1=S |  | 22.8 µM
28 | Cc1ccc(N2C(=O)NC(=O)C23CCCCC3)cc1 | 5.65% (inactive) | 
29 | Cc1ccc(N2C(=O)N(C)C(=O)C23CCCCC3)cc1 | 0.531% (inactive) | 
30 | CCCCN1C(=O)N(c2ccc(C)cc2)C2(CCCCC2)C1=O | 9.41% (inactive) | 
31 | Cc1ccc(N2C(=S)N(C(=O)OC(C)C)C(=O)C23CCCCC3)cc1 | 7.31% (inactive) | 
32 | Cc1ccc(N2C(=S)N(C(=O)OCc3ccccc3)C(=O)C23CCCCC3)cc1 | 5.07% (inactive) | 
33 | CCCC(=O)N1C(=O)C2(CCCCC2)N(c2ccc(C)cc2)C1=S | 8.69% (inactive) | 
34 | CCOC(=O)N1C(=S)N(c2ccc(C)cc2)C(=O)C12CCCCC2 | 3.4% (inactive) | 
35 | CCOC(=O)N1C(=O)C2(CCCCC2)N(c2ccc(-c3ccccc3)cc2)C1=S |  | > 52 µM (inactive)
36 | Cc1ccc(N2C(=S)N(S(C)(=O)=O)C(=O)C23CCCCC3)cc1 | 3.7% (inactive) | 
37 | CCOC(=O)N1C(=S)NC(=O)C12CCCCC2 | 8.62% (inactive) | 
38 | CC1/C=C/C=C\C=C\C=C\C=C\C=C\C=C\C(O[C@H]2OC(C)C(O)C(N)C2O)CC2OC(O)(CC(O)CC(O)C(O)CCC(O)CC(O)CC(=O)OC(C)C(C)C1O)CC(O)C2C(=O)O (some centres not stated) |  | 0.0301 µM
39 | CCOC(=O)N1C(=O)C2(CCCCC2)N(c2ccc(C(C)(C)C)cc2)C1=S |  | > 52 µM (inactive)
40 | CCOC(=O)N1C(=O)C2(CCCCC2)N(c2ccc(CC)cc2)C1=S | -31.8% (inactive) | 
41 | CCOC(=O)N1C(=O)N(c2ccc(C)cc2)C2(CCCCC2)C1=O |  | > 52 µM (inactive)
42 | Cc1ccc(N2C(=S)N(C)C(=O)C23CCCCC3)cc1 | -21% (inactive) | > 52 µM (inactive)
43 | CCOC(=O)N1C(=O)C2(CCCCC2)N(c2ccc(F)cc2)C1=S |  | 0.946 µM
44 | CCOC(=O)N1C(=O)C2(CCCCC2)NC1=S | -0.208% (inactive) | 
45 | CC(C)N1C(=S)NC(=O)C12CCCCC2 | -18.9% (inactive) | 
46 | Cc1ccc(N2CC(=O)NC2=O)cc1 | -8.61% (inactive) | 
47 | CCCOC(=O)N1C(=O)C2(CCCCC2)N(c2ccc(C)cc2)C1=S | 17.3% (inactive) | 
48 | CCOC(=O)N1C(=O)C2(CCCCC2)N(c2ccc(C(F)(F)F)cc2)C1=S |  | 16.2 µM
49 | O=C1NC(=S)NC12CCCCC2 | 2.58% (inactive) | 
50 | CCOC(=O)N1C(=O)C2(CCC2)N(c2ccc(C)cc2)C1=S | 13.1% (inactive) | 
51 | Cc1ccc(N2C(=S)NC(=O)C23CCCCC3)cc1 | -4.65% (inactive) | 
